TNAP act hiacc: TNAP activators at high phosphate acceptor level, primary screen, biochemical, luminescence, uHTS. Alkaline phosphatase, tissue-nonspecific isozyme (Homo sapiens), P05186. purified TNAP, CDP-star luminescence, 1 M DEA, 30 min; active compounds read high; 0 = EDTA background, 1 = DMSO-only activity. activation factor at 20 µM. 200,000 tested, under 10 active. AID 1136, 2008;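 active = activation factor at least 2 at 20 µM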
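Test system – human TNAP · Doses – 20 µM single point · Incubation – 30 min, room temperature · Signal – luminescent substrate turnover signal · Read-out basis – activation factor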
TNAP inh noacc: human TNAP enzyme inhibitors, primary screen, biochemical, luminescent, no phosphate acceptor, uHTS | Alkaline phosphatase, tissue-nonspecific isozyme (Homo sapiens), P05186 | purified TNAP, CDP-star luminescence, 30 min | inhibition, % at 20 µM | 0.26% of 200,000 active;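 active = tissue-nonspecific alkaline phosphatase inhibition above about 50% at 20 µM in the single-dose screen, limit read from the data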
ABCB1 inh: ABCB1 efflux pump inhibitors, primary screen, cell-based, multiplex, flow cytometry, ABCG2 counter-screen. ATP-dependent translocase ABCB1 (Homo sapiens), P08183. AID 1326, 2008. inhibition, % at 6.6 µM. 0.067% of 190,000 active. CCRF-Adr cells, JC-1 efflux; in the data active = inhibition above about 40%;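 also: higher value means more JC-1 retained so stronger ABCB1 efflux block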
ABCG2 block: ABCG2 efflux pump inhibitors, primary screen, multiplex with ABCB1, IgMXP3 cells, flow cytometry; inhibition, % at 6.6 µM; 0.1% of 190,000 active; JC-1 efflux; Broad substrate specificity ATP-binding cassette transporter ABCG2 (Homo sapiens), Q9UNQ0; AID 1325, 2008;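 active = inhibition above 80%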
Target sequence (Q9UNQ0 whole entry, looked up): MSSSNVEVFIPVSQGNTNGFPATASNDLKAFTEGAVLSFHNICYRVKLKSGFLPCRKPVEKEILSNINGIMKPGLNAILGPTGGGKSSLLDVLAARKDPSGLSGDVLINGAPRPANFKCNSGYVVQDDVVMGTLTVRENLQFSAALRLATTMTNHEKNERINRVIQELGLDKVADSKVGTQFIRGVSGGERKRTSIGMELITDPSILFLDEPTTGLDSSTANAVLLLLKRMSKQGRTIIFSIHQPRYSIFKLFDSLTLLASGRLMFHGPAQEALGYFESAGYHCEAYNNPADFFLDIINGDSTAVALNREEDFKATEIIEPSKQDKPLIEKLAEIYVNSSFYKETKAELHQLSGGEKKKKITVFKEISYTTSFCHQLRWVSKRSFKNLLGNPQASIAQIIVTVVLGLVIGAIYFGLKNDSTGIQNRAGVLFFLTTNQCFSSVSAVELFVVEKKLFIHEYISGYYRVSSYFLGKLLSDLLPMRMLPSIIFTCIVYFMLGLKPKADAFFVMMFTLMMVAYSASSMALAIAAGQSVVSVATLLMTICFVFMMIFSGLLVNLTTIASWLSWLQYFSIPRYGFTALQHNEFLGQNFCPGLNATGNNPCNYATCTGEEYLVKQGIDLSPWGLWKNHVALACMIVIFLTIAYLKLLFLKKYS
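Read-out basis: Efflux inhibition in percent versus controls | Test system: ABCG2 IgMXP3 and barcoded ABCB1 CCRF-Adr cell mix | Quantity: 3 million cells/mL in well | Schedule: 10 min at 25 °C | Control set: Nicardipine as high control, DMSO as low control | Reagent: JC-1 as fluorescent efflux pump substrate | Signal: Flow cytometry of retained JC-1 fluorescence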
TNAP inh hi DEA: human TNAP enzyme inhibitors, primary screen, biochemical, luminescent, high phosphate acceptor level, uHTS. Alkaline phosphatase, tissue-nonspecific isozyme (Homo sapiens), P05186. purified TNAP, CDP-star luminescence, 1 M DEA. inhibition, % at 20 µM. 0.03% of 200,000 active. AID 1135, 2008;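 active = over 50% inhibition of tissue-nonspecific alkaline phosphatase at 20 µM in the single-dose screen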
ABCB1 single pt: ABCB1 efflux pump inhibitors, confirmation, cell-based, single point, ABCG2 counter-screen; shares compounds with ABCG2 block; CCRF-Adr cells, JC-1 efflux, flow cytometry; AID 1451, 2008; inhibition, % at 6.6 µM; 7% of 270 active;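 active = inhibition of pump activity above 50%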
ABCG2 confirm: ABCG2 efflux pump inhibitors, confirmation, single point, IgMXP3 cells, ABCB1 counter-screen paired | JC-1 efflux, flow cytometry | shares compounds with ABCG2 block | inhibition, % at 6.6 µM | AID 1453, 2008 | 6% of 270 active;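 active = inhibition above 50%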
IgMXP3 autofluor: compound autofluorescence in ABCG2-expressing IgMXP3 cells, confirmation, artefact control for ABC transporter inhibitor project, cell-based, 488/530 nm, flow cytometry; shares compounds with ABCG2 block; compound autofluorescence 488/530 nm; active compounds read high; fluorescence at 6.6 µM; 30% of 270 active;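 active = fluorescence in ABCG2-expressing cells above the plate's control-well mean plus 3 SD, cut at about 15 in these data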
CCRF-Adr fluor: compound autofluorescence in ABCB1-expressing CCRF-Adr cells, confirmation, artefact control for ABC transporter inhibitor project, cell-based, 488/530 nm, flow cytometry; shares compounds with ABCG2 block; compound autofluorescence 488/530 nm; active compounds read high; fluorescence at 6.6 µM; 30% of 270 active; AID 1483, 2009;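 active = fluorescence beyond the plate control mean plus 3 SD, with a fluorescence-to-maximum score over 2, cut at about 25 in these data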
Hits are given with their value; . = inactive; / = not tested or not shown. Sampled rows, rich in hits. Any-hit rate of the full collection: about 0.41%.

SMILES | TNAP act hiacc | TNAP inh noacc | ABCB1 inh | ABCG2 block | TNAP inh hi DEA | ABCB1 single pt | ABCG2 confirm | IgMXP3 autofluor | CCRF-Adr fluor
CN1CC(=O)N(CC(=O)Nc2ccc3c(c2)CCC3)C1=O | . | . | . | . | . | / | / | / | /
COc1ccc(OC)c2[nH]c(=O)c(CCNC(=O)c3cccs3)cc12 | . | . | . | . | . | / | / | / | /
CCCN1C(=O)/C(=C/c2c(NCCCOC(C)C)nc3c(C)cccn3c2=O)SC1=S | . | . | 62 | 89 | . | . | . | 141 | 178
c1ccc(-c2ccc(-c3[nH]ncc3CN3CCC(N4CCSCC4)CC3)cc2)cc1 | . | . | . | . | . | / | / | / | /
CCOC(=O)C1=C(Cn2cnc3ccccc32)NC(=O)NC1c1cc(C)ccc1C (stereo not given) | . | . | . | . | . | / | / | / | /
COCCn1c(C)cc(C(=O)CSc2cc(C)c3ccccc3n2)c1C | . | . | . | 92 | . | . | . | . | .
Cn1c(=O)c(NCCc2ccccc2)c2c3c(cccc31)C(=O)c1ccccc1-2 | . | . | 70 | 151 | . | . | . | 55 | 143
CCOc1ccc(OCc2ccc(C(=O)OCc3ccccn3)o2)cc1 | . | . | . | 87 | . | . | . | . | .
Cc1ccc(NC(=O)Nc2ccccc2)cc1[N+](=O)[O-] | . | . | . | 95 | . | . | . | . | .
CCOC(=O)C1=C(CNCc2ccc(C)cc2)NC(=O)NC1c1cc(C)ccc1C (stereo not given) | . | . | . | . | . | . | . | . | .
Cn1c(=O)c(NCCO)c2c3c(cccc31)C(=O)c1ccccc1-2 | . | . | . | 84 | . | . | . | . | .
COc1ccc2c(C)cc(SCC(=O)N(C)C3CCS(=O)(=O)C3)nc2c1 (stereo not given) | . | . | . | . | . | / | / | / | /
CCOC(=O)c1cc(-c2ccc(Cl)cc2)nc2onc(C)c12 | . | . | . | 83 | . | . | . | . | .
NC(=O)c1nn(-c2ccc(Cl)cc2Cl)c(=O)cc1O | . | . | . | . | . | / | / | / | /
Clc1ccc(-c2ccc(SCc3ccccn3)nn2)cc1 | . | . | . | . | . | / | / | / | /
CN(Cc1cc(=O)n2ccsc2n1)C1CCCCC1 | . | . | . | . | . | / | / | / | /
COn1c(-c2ccccc2)nc2c1CCc1c-2no[n+]1[O-] | . | . | . | . | . | . | . | . | .
CCC(C)c1ccc(NC(=S)NCCn2cc(Br)cn2)cc1 (stereo not given) | . | . | . | 126 | . | . | . | . | .
CC(CCc1ccccc1)NC(=O)CN1CCN(c2ccc(O)cc2)CC1 (stereo not given) | . | . | . | . | . | / | / | / | /
CCCCNc1c2c3c(cccc3n(C)c1=O)C(=O)c1ccccc1-2 | . | . | 66 | 142 | . | . | . | 71 | 132
CCCN1C(=O)/C(=C/c2ccc(N3CCCC3)c(C)c2)NC1=S | . | . | 52 | 86 | . | . | . | 107 | 137
Clc1ccc(Cl)c(-c2ccc(/C=N/c3ncn[nH]3)o2)c1 | . | . | . | 83 | . | . | . | . | .
CCOC(=O)C1CCCN(Cc2cn[nH]c2-c2ccc(F)cc2F)C1 (stereo not given) | . | . | . | . | . | / | / | / | /
CCn1c(SCc2ccccc2Cl)nc2nc3c(cc2c1=O)CCCC3 | . | . | . | 92 | . | . | . | 15 | .
O=S(=O)(c1cccs1)N1CCC(CO)(Cc2ccc(Cl)cc2)CC1 | . | . | . | . | . | / | / | / | /
CCN1C(=O)/C(=C/c2ccc(N3CCCC3)cc2)NC1=S | . | . | . | . | . | . | . | 20 | 44
O=C(NNC(=O)c1ccccc1Br)c1ccccc1Cl | . | . | . | . | . | / | / | / | /
O=C(Cc1ccccc1)Nc1cc(Cl)ccc1Sc1ccccc1 | . | . | . | 89 | . | . | . | . | .
